Experimental findings from ChEMBL document CHEMBL1145837, “Design and synthesis of 4,6-di-tert-butyl-2,3-dihydro-5-benzofuranols as a novel series of antiatherogenic antioxidants” (J Med Chem, 2003) are described below.

The IC50 is the concentration that inhibits the measured activity by half. A low value points to inhibition by little substance.

In series [1] the test system is Oryctolagus cuniculus. Put plainly: Distribution of compound into VLDL lipoprotein fraction of WHHL Rabbit's plasma after oral administration. In kind it is ADME, organism-based. Particulars: in vivo. Summed up: (§1)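 WHHL rabbits given test compound orally (250 mg/kg) once daily for 9 days; at 24 h after final dose plasma lipoproteins isolated by Havel procedure, EtOAc-extracted, compound content per mg lipoprotein measured by reverse-phase HPLC. Mean ± range, n = 2.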

Series [2] deals with Oryctolagus cuniculus. Description: Distribution of compound into LDL lipoprotein fraction of WHHL Rabbit's plasma after oral administration. In kind it is ADME, organism-based. Particulars: in vivo. In outline:
as §1

For series [3], the system named is Oryctolagus cuniculus. Description: Distribution of compound into HDL lipoprotein fraction of WHHL Rabbit's plasma after oral administration. In kind it is ADME, organism-based. The note with it: in vivo. In outline: as §1
The species entered for series [4] is Oryctolagus cuniculus. Description: Inhibition of LDL oxidation induced by cupric ions (CuSO4) at 1 uM expressed as % control. In kind it is functional. Summed up: (§2)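 Rabbit LDL (d 1.019–1.063 g/mL, sequential ultracentrifugation) at 200 μg/mL with compound at stated concentration, oxidized by soybean lipoxygenase type-IS or CuSO4 at 37 °C for 24 h in CO2 incubator. Read-out: TBARS and LDL fluorescence by gel permeation chromatography (0.1 M NaCl, 0.05 M Tris pH 7.4); expressed as % of control; duplicate or more.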

The species entered for series [5] is Oryctolagus cuniculus. Put plainly: Inhibition of LDL oxidation induced by cupric ions (CuSO4) at 10 uM expressed as % control. In kind it is functional. Summed up:
as §2

The target of series [6] is T1, Seed linoleate 13S-lipoxygenase-1 (Glycine max) (UniProt P08170).
T1 sequence (whole entry): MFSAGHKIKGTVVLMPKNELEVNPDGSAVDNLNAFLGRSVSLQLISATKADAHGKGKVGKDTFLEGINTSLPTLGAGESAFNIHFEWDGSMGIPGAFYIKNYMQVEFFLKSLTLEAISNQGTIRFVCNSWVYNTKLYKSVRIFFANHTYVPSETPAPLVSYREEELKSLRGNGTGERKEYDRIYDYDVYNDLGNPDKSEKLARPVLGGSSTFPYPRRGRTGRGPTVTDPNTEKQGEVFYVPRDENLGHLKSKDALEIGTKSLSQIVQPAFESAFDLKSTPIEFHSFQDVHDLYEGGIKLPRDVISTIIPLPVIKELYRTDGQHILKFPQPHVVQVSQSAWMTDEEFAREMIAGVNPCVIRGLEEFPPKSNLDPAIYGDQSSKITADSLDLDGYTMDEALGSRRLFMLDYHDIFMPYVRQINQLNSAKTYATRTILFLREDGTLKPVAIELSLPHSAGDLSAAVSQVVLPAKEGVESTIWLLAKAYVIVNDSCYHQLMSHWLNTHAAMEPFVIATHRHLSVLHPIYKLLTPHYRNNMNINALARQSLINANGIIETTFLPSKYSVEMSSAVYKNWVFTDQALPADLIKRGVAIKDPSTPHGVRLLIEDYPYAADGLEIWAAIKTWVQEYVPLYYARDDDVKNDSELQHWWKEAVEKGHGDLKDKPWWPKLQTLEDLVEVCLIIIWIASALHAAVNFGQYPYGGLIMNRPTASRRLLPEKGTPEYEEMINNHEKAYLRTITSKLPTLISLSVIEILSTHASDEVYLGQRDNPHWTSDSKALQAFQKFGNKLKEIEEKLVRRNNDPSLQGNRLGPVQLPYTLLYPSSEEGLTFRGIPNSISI
Description: Inhibition of LDL oxidation induced by soybean lipoxygenase (SLO) at 0.5 uM expressed as % control. In kind it is functional. In outline:
as §2

For series [7], the target named is T1, Seed linoleate 13S-lipoxygenase-1 (Glycine max). Put plainly: Inhibition of LDL oxidation induced by soybean lipoxygenase (SLO) at 5 uM expressed as % control. In kind it is functional. Summed up:
as §2

The nature of series [8]: Inhibition of MCLA chemiluminescence generated by autoxidation of linoleic acid. Summed up:
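Linoleic acid peroxyl radicals from autoxidation of 1 mM linoleic acid in 1-butanol with 10 μM MCLA, 10 min at 37 °C under air; quenching measured as change in MCLA chemiluminescence after compound addition; IC50 derived; duplicate or more.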

Series [9] has as its system Oryctolagus cuniculus. Put plainly: Distribution of compound into HDL lipoprotein fraction of WHHL Rabbit's plasma after oral administration; ND means not detected. In kind it is ADME, organism-based. The note with it: in vivo. In outline: as §1

Consider `CCCCCC1(CCCCC)Cc2c(cc(C(C)(C)C)c(O)c2C(C)(C)C)O1` [BO-653], for which, in the series with Oryctolagus cuniculus [1], the VLDL turned out to be 119.25 µg/mg. The molecule further came in with an LDL with Oryctolagus cuniculus [2] of 28.6 µg/mg. The HDL in the series with Oryctolagus cuniculus [3] was 2.98 µg/mg. The LDL oxidation remaining, % of control in the series listed under Oryctolagus cuniculus [4] was 96%; in the series filed under Oryctolagus cuniculus [5], 42%; in [6] it was 60.9%; in series [7] it was 4.6%. Besides, the half-inhibitory concentration (IC50) in [8] was determined as 4.6 µM.
The molecule `CC(C)CCC1(CCC(C)C)Cc2c(cc(C(C)(C)C)c(O)c2C(C)(C)C)O1` returned a VLDL in the series with Oryctolagus cuniculus [1] of 25.64 µg/mg. In the series with Oryctolagus cuniculus [2], this molecule came in with an LDL of 9.34 µg/mg. Moreover, in the series on Oryctolagus cuniculus [9], the HDL entry is recorded as “Not detected”. The LDL oxidation remaining, % of control came to 78% in the series listed under Oryctolagus cuniculus [4], 23% in the series filed under Oryctolagus cuniculus [5], 91.5% in series [6] and 7.1% in [7]. The molecule further registered a half-maximal inhibitory concentration (IC50) in series [8] of 5.7 µM.
Take `CC(C)(C)c1cc2c(c(C(C)(C)C)c1O)CCO2`: the LDL oxidation remaining, % of control stood at 53% in the series filed under Oryctolagus cuniculus [4], 11% in the series listed under Oryctolagus cuniculus [5], 36% in [6] and 6.9% in series [7]. Half-maximal inhibition in series [8] (IC50) required 7.2 µM.
On to `CCCCCCCC1(CCCCCCC)Cc2c(cc(C(C)(C)C)c(O)c2C(C)(C)C)O1`, for which the LDL oxidation remaining, % of control in the series listed under Oryctolagus cuniculus [4] was determined as 89%; in the series listed under Oryctolagus cuniculus [5], 83%; in series [6], 88.4%; in series [7] it was 18.5%.
For `CC(C)(Sc1cc(C(C)(C)C)c(O)c(C(C)(C)C)c1)Sc1cc(C(C)(C)C)c(O)c(C(C)(C)C)c1` [PROBUCOL], in the series with Oryctolagus cuniculus [1], the VLDL was found to be 5.48 µg/mg. This molecule yielded an LDL with Oryctolagus cuniculus [2] of 2.57 µg/mg. The same molecule gave an HDL in the series on Oryctolagus cuniculus [3] of 0.44 µg/mg. Also, the LDL oxidation remaining, % of control stood at 87% in the series filed under Oryctolagus cuniculus [4], 28% in the series listed under Oryctolagus cuniculus [5], 73.9% in [6] and 14% in [7]. This molecule also showed an IC50 in series [8] of 165 µM.
Consider `CCCCCCC1(CCCCCC)Cc2c(cc(C(C)(C)C)c(O)c2C(C)(C)C)O1`, for which the LDL oxidation remaining, % of control in the series listed under Oryctolagus cuniculus [4] turned out to be 86%; in the series listed under Oryctolagus cuniculus [5], 23%; in series [6], 75.5%; in [7], 2.7%.
On to `CC(C)(C)c1cc2c(c(C(C)(C)C)c1O)CC1(CCOCC1)O2`, for which the LDL oxidation remaining, % of control stood at 87% in the series listed under Oryctolagus cuniculus [4], 22% in the series listed under Oryctolagus cuniculus [5], 71.8% in [6] and 4.7% in [7]. The IC50 in series [8] stood at 8.2 µM.
`CCC1(CC)Cc2c(cc(C(C)(C)C)c(O)c2C(C)(C)C)O1`: the LDL oxidation remaining, % of control in the series listed under Oryctolagus cuniculus [4] is 77%; in the series filed under Oryctolagus cuniculus [5], 10%; in series [6] it was 9.4%; in series [7] it was 1.3%. The midpoint of inhibition in [8], the IC50, lay at 4.3 µM.
`CC(C)(C)c1cc2c(c(C(C)(C)C)c1O)CC(C(C)(C)C)O2` (stereo unspecified) returned a VLDL in the series with Oryctolagus cuniculus [1] of 27.69 µg/mg. The molecule also returned an LDL with Oryctolagus cuniculus [2] of 5.08 µg/mg. Also, the HDL entry in the series with Oryctolagus cuniculus [9] is listed as “Not detected”. For the same molecule, the LDL oxidation remaining, % of control came to 74% in the series filed under Oryctolagus cuniculus [4], 11% in the series filed under Oryctolagus cuniculus [5], 99% in series [6] and 1.8% in [7]. In series [8], this molecule displayed an IC50 of 8.4 µM.
With `CC1(C)Cc2c(cc(C(C)(C)C)c(O)c2C(C)(C)C)O1`, the LDL oxidation remaining, % of control in the series filed under Oryctolagus cuniculus [4] was 56%; in the series listed under Oryctolagus cuniculus [5], 10%; in series [6] it was 39.8%; in series [7] it was 1.8%. Further, 6.7 µM corresponded to half-maximal inhibition in series [8] (IC50).
In the case of `CC(C)(C)c1cc2c(c(C(C)(C)C)c1O)CC1(CCCCCCC1)O2`, the LDL oxidation remaining, % of control in the series listed under Oryctolagus cuniculus [4] is 92%; in the series filed under Oryctolagus cuniculus [5], 22%; in [6] it was 97.2%; in series [7] it was 9%. Also, it took 9.4 µM to reach half-maximal inhibition in series [8] (IC50).
On to `CCCCCCCCC1(CCCCCCCC)Cc2c(cc(C(C)(C)C)c(O)c2C(C)(C)C)O1`, for which the VLDL in the series on Oryctolagus cuniculus [1] turned out to be 1.16 µg/mg. This molecule also registered an LDL in the series with Oryctolagus cuniculus [2] of 0.36 µg/mg. Moreover, the HDL entry in the series with Oryctolagus cuniculus [9] is listed as “Not detected”. The LDL oxidation remaining, % of control in the series listed under Oryctolagus cuniculus [4] came out at 85%; in the series listed under Oryctolagus cuniculus [5], 72%; in series [6], 89.8%; in [7], 11.3%. In series [8], this molecule returned an IC50 of 5.6 µM.
In the series on Oryctolagus cuniculus [1], `CCCCC1(CCCC)Cc2c(cc(C(C)(C)C)c(O)c2C(C)(C)C)O1` came in with a VLDL of 57.07 µg/mg. The LDL with Oryctolagus cuniculus [2] is 11.04 µg/mg. For the same molecule, the HDL in the series on Oryctolagus cuniculus [3] came out at 3.22 µg/mg. Besides, the LDL oxidation remaining, % of control stood at 82% in the series filed under Oryctolagus cuniculus [4], 12% in the series listed under Oryctolagus cuniculus [5], 51.5% in series [6] and 0.5% in [7]. The same molecule gave a half-inhibitory concentration (IC50) in series [8] of 7.9 µM.
For the molecule `CC(C)(C)c1cc2c(c(C(C)(C)C)c1O)CC(Cc1ccccc1)(Cc1ccccc1)O2`, the LDL oxidation remaining, % of control in the series filed under Oryctolagus cuniculus [4] came out at 93%; in the series listed under Oryctolagus cuniculus [5] it was 11%; in series [6] it was 63.5%; in series [7], 3.6%. Also, the IC50 in series [8] was 10.6 µM.
For `CCCC1(CCC)Cc2c(cc(C(C)(C)C)c(O)c2C(C)(C)C)O1` the same measures were 87%, 13%, 33.3%, 0% and 4 µM.
The like results for `CC(C)(C)c1cc2c(c(C(C)(C)C)c1O)CC1(CCCCCC1)O2` were, in that order, 91%, 9%, 93.4%, 2.3% and 7.9 µM.
Take `CC(C)(C)c1cc2c(c(C(C)(C)C)c1O)CC1(CCCCC1)O2`: the LDL oxidation remaining, % of control in the series listed under Oryctolagus cuniculus [4] came to 77%; in the series filed under Oryctolagus cuniculus [5], 16%; in [6] it was 34.1%; in series [7], 0%. The half-inhibitory concentration (IC50) in [8] is 9.3 µM.
For `CC(C)(C)c1cc2c(c(C(C)(C)C)c1O)CC1(CCCC1)O2`, the LDL oxidation remaining, % of control was found to be 85% in the series listed under Oryctolagus cuniculus [4], 12% in the series listed under Oryctolagus cuniculus [5], 46.2% in series [6] and 0.4% in series [7]. This molecule also registered an IC50 in series [8] of 6.6 µM.
